Assay results published in ChEMBL document CHEMBL2086296, “Synthesis of novel quinoline-2-one based chalcones of potential anti-tumor activity” (Eur J Med Chem, 2012).

Experiments:
A498 [1] = assay: (§1) Cytotoxicity against human A498 cells after 24 hrs by SRB assay; type: cell-based; settings: a498, 24 h
Outline: (§2)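 NCI 60-cell screen. Cells grown in RPMI 1640 with 5% FBS and 2 mM L-glutamine, seeded at 5,000–40,000 cells/well, preincubated 24 h at 37 °C in 5% CO2. Drug stock in DMSO, diluted in medium with gentamicin; five final concentrations, 100, 10, 1.0, 0.1 and […]. Time-zero plates were TCA-fixed. Protein read by SRB staining; GI50, TGI and LC50 taken relative to time-zero.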

K562 [2] = assay: (§3) Cytotoxicity against human K562 cells after 24 hrs by SRB assay; type: cell-based; settings: k562, 24 h; outline: as §2
IGROV-1 [3] = assay: (§4) Cytotoxicity against human IGROV1 cells after 24 hrs by SRB assay; type: functional; settings: IGROV-1, 24 h
Outline: (§5)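 NCI 60-line screen. Cells in RPMI 1640 with 5% FBS and 2 mM L-glutamine, seeded at 5,000–40,000 cells/well by doubling time, then incubated 24 h at 37 °C, 5% CO2 before dosing. Time-zero plates fixed with TCA at drug addition. DMSO stocks diluted in medium with gentamicin to five concentrations, […]. Protein read by SRB staining. GI50, TGI and LC50 derived relative to control and time-zero.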

IGROV-1 [4] = assay: as §4; type: cell-based; settings: igrov-1, 24 h; outline: as §2
PC-3 [5] = assay: (§6) Cytotoxicity against human PC3 cells after 24 hrs by SRB assay; type: cell-based; settings: pc-3, 24 h; outline: as §2
K562 [6] = assay: as §3; type: functional; settings: K562, 24 h; outline: as §5
PC-3 [7] = assay: as §6; type: functional; settings: PC-3, 24 h; outline: as §5
A498 [8] = assay: as §1; type: functional; settings: A498, 24 h; outline: as §5
Mus musculus [9] = assay: Acute toxicity in athymic nude mouse assessed as weight loss up to 400 mg/kg, ip after 2 weeks; type: organism-based; design: dose 400 mg/kg, route intraperitoneal; settings: in vivo, 336 h
Outline: (§7)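 Single ip injection in athymic nude mice, one mouse per dose at 400, 200 and 100 mg/kg, dosed at 0.1 mL/10 g body weight, with feed and water ad libitum. Animals observed for 2 weeks and sacrificed on >20% body weight loss or other signs of significant toxicity. If all three were sacrificed, 50, 25 and 12.5 mg/kg were tested next.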

Mus musculus [10] = assay: Acute toxicity in athymic nude mouse assessed as mortality up to 400 mg/kg, ip after 2 weeks; type: organism-based; design: dose 400 mg/kg, route intraperitoneal; settings: in vivo, 336 h; outline: as §7

| SMILES | LC50 (A498 [1]) [µM] | LC50 (K562 [2]) [µM] | GI50 (IGROV-1 [3]) [µM] | TGI (IGROV-1 [3]) [µM] | LC50 (IGROV-1 [4]) [µM] | LC50 (PC-3 [5]) [µM] | GI50 (K562 [6]) [µM] | TGI (K562 [6]) [µM] | GI50 (PC-3 [7]) [µM] | TGI (PC-3 [7]) [µM] | GI50 (A498 [8]) [µM] | TGI (A498 [8]) [µM] | Activity (Mus musculus [9]) | Activity (Mus musculus [10]) |
| --- | --- | --- | --- | --- | --- | --- | --- | --- | --- | --- | --- | --- | --- | --- |
| O=C(/C=C/c1cc2ccccc2[nH]c1=O)c1ccc(O)cc1 | 47.8 | > 100 | 4.35 | 45.1 | > 100 | > 100 | 3.89 | > 100 | 5.39 | 55.3 | 8.44 | 21.3 | – | – |
| O=C(/C=C/c1cc2ccccc2[nH]c1=O)c1ccc(Cl)cc1 | – | – | 3.71 | 14.7 | 50.7 | – | – | – | – | – | – | – | – | – |
| O=C(/C=C/c1cc2ccccc2[nH]c1=O)/C=C/c1cc2ccccc2[nH]c1=O | – | – | – | – | – | – | – | – | – | – | – | – | Non-toxic | Non-toxic |
